Laboratory results as given in ChEMBL document CHEMBL1127473, “Estrone sulfamates: potent inhibitors of estrone sulfatase with therapeutic potential” (J Med Chem, 1994).
Calls of active or inactive are those of the source. No cut-off for these calls is given here.

Key:
[1] = target: T1, Steryl-sulfatase (Homo sapiens) (UniProt P08842); experiment: Tested for inhibition of estrone sulfatase in MCF-7 breast cancer cells using 2 nM substrate concentration at 0.1 uM; assay type: cell-based; settings: MCF7
T1 sequence (whole entry): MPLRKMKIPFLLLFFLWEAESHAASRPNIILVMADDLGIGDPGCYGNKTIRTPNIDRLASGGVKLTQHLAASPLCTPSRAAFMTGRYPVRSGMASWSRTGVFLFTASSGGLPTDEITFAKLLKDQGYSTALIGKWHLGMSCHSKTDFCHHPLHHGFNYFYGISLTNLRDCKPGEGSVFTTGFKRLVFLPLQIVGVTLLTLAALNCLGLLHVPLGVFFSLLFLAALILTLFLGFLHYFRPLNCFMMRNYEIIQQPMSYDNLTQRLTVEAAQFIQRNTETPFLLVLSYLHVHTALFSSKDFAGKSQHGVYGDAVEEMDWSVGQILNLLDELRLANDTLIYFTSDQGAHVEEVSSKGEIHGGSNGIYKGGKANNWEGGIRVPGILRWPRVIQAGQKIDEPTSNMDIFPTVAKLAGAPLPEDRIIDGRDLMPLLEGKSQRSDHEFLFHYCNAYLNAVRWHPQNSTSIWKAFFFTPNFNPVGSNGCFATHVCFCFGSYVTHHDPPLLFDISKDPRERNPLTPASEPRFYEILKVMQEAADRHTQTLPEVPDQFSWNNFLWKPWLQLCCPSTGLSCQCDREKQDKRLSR

[2] = target: T1, Steryl-sulfatase (Homo sapiens); experiment: Tested for inhibition of estrone sulfatase in MCF-7 breast cancer cells using 2 nM substrate concentration at 1 uM; assay type: cell-based; settings: MCF7
[3] = target: T1, Steryl-sulfatase (Homo sapiens); experiment: Tested for inhibition of estrone sulfatase in MCF-7 breast cancer cells using 2 nM substrate concentration at 10 uM; assay type: cell-based; settings: MCF7
Steryl-sulfatase = target: T2, Steryl-sulfatase (Homo sapiens, UniProt P08842); experiment: Tested for inhibition of estrone sulfatase in placental microsomal preparation (100000 g pellet) using substrate concentration of 20 uM; assay type: microsomes, Placenta
T2 sequence (P08842 whole entry): T1 sequence (whole entry)
Summary of the method: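 Placental microsomal preparation (100 000-g pellet) assayed with saturating [3H]estrone sulfate substrate (20 μM); IC50 derived for sulfatase inhibition.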

[4] = target: T1, Steryl-sulfatase (Homo sapiens); experiment: Tested for inhibition of estrone sulfatase in MCF-7 breast cancer cells using 2 nM substrate concentration at 1 uM; NI=No inhibition; assay type: cell-based; settings: MCF7
[5] = target: T1, Steryl-sulfatase (Homo sapiens); experiment: Tested for inhibition of estrone sulfatase in MCF-7 breast cancer cells using 2 nM substrate concentration at 10 uM; NI=No inhibition; assay type: cell-based; settings: MCF7
[6] = target: T1, Steryl-sulfatase (Homo sapiens); experiment: Tested for enzyme activity recovered after 20h in MCF-7 breast cancer cells at 1 uM; settings: MCF7
[7] = target: T1, Steryl-sulfatase (Homo sapiens); settings: MCF7; 1 uM

Row | SMILES | inhibition [2] [%] | inhibition [3] [%] | inhibition [4] | inhibition [5] | % activity recovered [6] [%] | inhibition [1] [%] | IC50 (Steryl-sulfatase) [µM] | % activity recovered [7]
1 | CSP(=O)(O)Oc1ccc2c(c1)CC[C@@H]1[C@@H]2CC[C@]2(C)C(=O)CC[C@@H]12 | 74 | 96 |  |  |  | 52 | 43 | 
2 | NS(=O)(=O)Oc1ccc2c(c1)CCCC2 | 47 | 97 |  |  |  |  |  | 
3 | CNS(=O)(=O)Oc1ccc2c(c1)CCC1[C@@H]2CC[C@]2(C)C(=O)CC[C@@H]12 (single isomer, unassigned) | 87 | 93 |  |  | > 50 |  |  | 
4 | C[C@]12CC[C@@H]3c4ccc(OS(N)(=O)=O)cc4CCC3[C@@H]1CCC2=O (single isomer, unassigned) [EMATE] | > 99 | > 99 |  |  |  | > 99 | 0.08 | inactive

Now from value to molecule, other results behind:

Row | inhibition [2] [%] | inhibition [3] [%] | inhibition [4] | inhibition [5] | % activity recovered [6] [%] | SMILES | inhibition [1] [%] | IC50 (Steryl-sulfatase) [µM] | % activity recovered [7]
5 |  |  | inactive | inactive |  | CN(C)S(=O)(=O)Oc1ccc2c(c1)CCCC2 |  |  | 
6 |  | 22 |  |  |  | CNS(=O)(=O)Oc1ccc2c(c1)CCCC2 |  |  | 
7 | 87 | 90 |  |  | 80 | CN(C)S(=O)(=O)Oc1ccc2c(c1)CCC1[C@@H]2CC[C@]2(C)C(=O)CC[C@@H]12 (single isomer, unassigned) | 79 |  | 
